Experimental data: ChEMBL document CHEMBL3616366, “Design, synthesis and biological activity of new amides derived from 3-methyl-3-phenyl-2,5-dioxo-pyrrolidin-1-yl-acetic acid” (Eur J Med Chem, 2015)
Calls of active or inactive are those of the source.

Experiments:
Mus musculus [1] = assay: Anticonvulsant activity in albino CD-1 mouse assessed as protection against maximal electroshock-induced seizure at 30 to 300 mg/kg, ip measured after 2.0 hrs; type: functional; details: for minimal effective dose: CD-1, ip, read-out: MED
Procedure, shortened: (§1)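 Male CD-1 mice (16–26 g), compound suspended in 0.5% methylcellulose/water, i.p. at 30, 100, 300 mg/kg; four mice per group, each used once. Electroconvulsion by electrical stimulus 0.2 s at 50 Hz; protection scored at 0.5 and 2 h. Value is minimum dose showing activity.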

Mus musculus [2] = assay: Anticonvulsant activity in albino CD-1 mouse assessed as protection against maximal electroshock-induced seizure at 30 to 300 mg/kg, ip measured after 0.5 hrs; type: functional; details: for minimal effective dose: CD-1, ip, read-out: MED; procedure, shortened: as §1
Mus musculus [3] = assay: Anticonvulsant activity in ip dosed albino CD-1 mouse assessed as protection against 6 Hz current-induced seizure measured after 0.5 hrs; type: functional; details: CD-1, ip, read-out: MED
Procedure, shortened: (§2)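 6-Hz psychomotor test: corneal stimulation 32 mA, 0.2 ms monopolar rectangular pulses at 6 Hz for 3 s, mice restrained then released to observation cage. Protected if normal exploratory behaviour resumes within 10 s. Doses 30, 100, 300 mg/kg i.p.; read at 0.5 and 2 h; minimum active dose.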

Mus musculus [4] = assay: Neurotoxicity in albino CD-1 mouse assessed as motor impairment at 30 to 300 mg/kg mg/kg, ip measured after 2 hrs by rotarod test; type: toxicity, organism-based; details: in vivo
Procedure, shortened: (§3)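 Rotarod in male CD-1 mice at 0.5 and 2 h after i.p. 30, 100 or 300 mg/kg (methylcellulose suspension); motor impairment = inability to keep balance on rod turning at 10 rpm for at least 1 min. Minimum neurotoxic dose reported.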

Mus musculus [5] = assay: Anticonvulsant activity in albino CD-1 mouse assessed as protection against subcutaneous pentylenetetrazole-induced seizure at 30 to 300 mg/kg, ip measured after 0.5 hrs; type: functional; details: for minimal effective dose: CD-1, 0.5 h, read-out: MED
Procedure, shortened: (§4)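 Male CD-1 mice given compound i.p. (0.5% methylcellulose suspension) at 30, 100, 300 mg/kg, four per group; pentylenetetrazole 85 mg/kg s.c. at 0.5 or 2 h. Absence of clonic convulsions (≥5 s) over 30 min observation counts as protection. Minimum active dose reported.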

Mus musculus [6] = assay: Anticonvulsant activity in ip dosed albino CD-1 mouse assessed as protection against 6 Hz current-induced seizure measured after 2.0 hrs; type: functional; details: CD-1, ip, read-out: MED; procedure, shortened: as §2
Mus musculus [7] = assay: Anticonvulsant activity in albino CD-1 mouse assessed as protection against subcutaneous pentylenetetrazole-induced seizure at 30 to 300 mg/kg, ip measured after 2.0 hrs; type: functional; details: for minimal effective dose: CD-1, 2 h, read-out: MED; procedure, shortened: as §4
Mus musculus [8] = assay: Neurotoxicity in albino CD-1 mouse assessed as motor impairment at 30 to 300 mg/kg mg/kg, ip measured after 0.5 hrs by rotarod test; type: toxicity, organism-based; details: in vivo; procedure, shortened: as §3
Mus musculus [9] = assay: Anticonvulsant activity in ip dosed albino CD-1 mouse assessed as protection against maximal electroshock-induced seizure; type: functional; details: CD-1, ip
Procedure, shortened: (§5)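 Quantitative work at time of peak effect previously estimated in screening; groups of six mice given various i.p. doses until ≥3 points within 10–90% seizure protection (MES or scPTZ) or minimal motor impairment on rotarod (10 rpm, failure to hold ≥1 min).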

[10] = Neurotoxicity in ip dosed albino CD-1 mouse assessed as motor impairment by rotarod test; type: toxicity, organism-based; details: in vivo; procedure, shortened: as §5
[11] = Protective index, ratio of TD50 for neurotoxicity in ip dosed albino CD-1 mouse to ED50 for anticonvulsant activity in ip dosed maximal electoshock-induced seizure albino CD-1 mouse model; type: toxicity, organism-based; details: in vivo, read-out: Ratio TD50/ED50
Procedure, shortened: (§6)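 Protective index computed as TD50 (rotarod) divided by ED50 (MES or scPTZ), both from probit analysis on groups of six i.p.-dosed mice.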

Mus musculus [12] = assay: Anticonvulsant activity in ip dosed albino CD-1 mouse assessed as protection against maximal electroshock-induced seizure measured as time to peak effect; type: functional; procedure, shortened: as §5
Mus musculus [13] = assay: Anticonvulsant activity in ip dosed albino CD-1 mouse assessed as protection against subcutaneous pentylenetetrazole-induced seizure measured as time to peak effect; type: functional; procedure, shortened: as §5
Salmonella typhimurium [14] = assay: Mutagenic activity in Salmonella typhimurium TA100 assessed as mutagenicity index at 40 ng/ml by Ames test; type: toxicity, organism-based; details: salmonella enterica subsp. enterica serovar typhimurium
Procedure, shortened: (§7)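 Ames TA100 liquid pre-incubation (minimal medium, 37 °C) and V. harveyi assay (BOSS medium, 30 °C); test at 40 ng/ml, triplicate. Mutagenic index = induced revertants / spontaneous revertants (DMSO control); M.I. ≥2 considered mutagenic.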

Vibrio harveyi [15] = assay: Antimutagenic activity in Vibrio harveyi BB7XM assessed as inhibition of nitroquinoline-N-oxide-induced revertant colonies; type: functional
Procedure, shortened: (§8)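 Revertants induced by 4-nitroquinoline-N-oxide (final 40 ng/ml) with versus without test compound; TA100 at 37 °C, V. harveyi strains at 30 °C in BOSS medium. Three independent repetitions; inhibition % = 100 − (R1/R2 × 100); 25–40% moderate, ≥40% strong.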

Vibrio harveyi [16] = assay: Mutagenic activity in Vibrio harveyi BB7XM assessed as mutagenicity index at 40 ng/ml; type: organism-based; details: in vivo; procedure, shortened: as §7
Vibrio harveyi [17] = assay: Mutagenic activity in Vibrio harveyi BB7 assessed as mutagenicity index at 40 ng/ml; type: organism-based; details: in vivo; procedure, shortened: as §7
Vibrio harveyi [18] = assay: Antimutagenic activity in Vibrio harveyi BB7 assessed as inhibition of nitroquinoline-N-oxide-induced revertant colonies; type: functional; procedure, shortened: as §8
Salmonella typhimurium [19] = assay: Antimutagenic activity in Salmonella typhimurium TA100 assessed as inhibition of nitroquinoline-N-oxide-induced revertant colonies by Ames test; type: functional, Salmonella enterica subsp. enterica serovar Typhimurium; procedure, shortened: as §8
Mus musculus [20] = assay: Neurotoxicity in albino CD-1 mouse assessed as mouse mortality at 300 mg/kg mg/kg, ip measured after 0.5 hrs; type: toxicity, organism-based; details: in vivo
Procedure, shortened: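 Male albino CD-1 mice (16–26 g), four per group, each used once. Compounds were suspended in 0.5% methylcellulose/water and injected i.p. at 30, 100 and 300 mg/kg. Acute motor impairment was scored by rotarod at 0.5 and 2 h: inability to stay on a rod turning at 10 rpm for at least 1 min.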

Mus musculus [21] = assay: Anticonvulsant activity in ip dosed albino CD-1 mouse assessed as protection against subcutaneous pentylenetetrazole-induced seizure; type: functional; procedure, shortened: as §5
[22] = Protective index, ratio of TD50 for neurotoxicity in ip dosed albino CD-1 mouse to ED50 for anticonvulsant activity in ip dosed subcutaneous pentylenetetrazole-induced seizure albino CD-1 mouse model; type: toxicity, organism-based; details: in vivo, read-out: Ratio TD50/ED50; procedure, shortened: as §6
Rattus norvegicus = organism: Rattus norvegicus; assay: Displacement of [3H]BTX from voltage-sensitive sodium channel site2 in rat cerebral cortex at 100 uM measured after 60.0 mins by scintillation counting; type: tissue-based

| SMILES | minimal effective dose (Mus musculus [1]) | minimal effective dose (Mus musculus [2]) | MTC (Mus musculus [4]) | minimal effective dose (Mus musculus [5]) | minimal effective dose (Mus musculus [7]) | MTC (Mus musculus [8]) | MED (Mus musculus [5]) | MED (Mus musculus [7]) | Time (Mus musculus [12]) | Time (Mus musculus [13]) | MED (Mus musculus [1]) | MED (Mus musculus [2]) | other results |
| --- | --- | --- | --- | --- | --- | --- | --- | --- | --- | --- | --- | --- | --- |
| CC1(c2ccccc2)CC(=O)N(CC(=O)N2CCOCC2)C1=O (stereo not drawn) | 300 mg/kg | 300 mg/kg | Non-toxic | 300 mg/kg | 300 mg/kg | Non-toxic | – | – | – | – | – | – | minimal effective dose (Mus musculus [3]): 100 mg/kg; minimal effective dose (Mus musculus [6]): 100 mg/kg |
| CC1(c2ccccc2)CC(=O)N(CC(=O)N2CCN(c3cccc(C(F)(F)F)c3)CC2)C1=O (stereo not drawn) | 300 mg/kg | 300 mg/kg | Non-toxic | – | – | Non-toxic | inactive | inactive | – | – | – | – | minimal effective dose (Mus musculus [3]): 300 mg/kg; minimal effective dose (Mus musculus [6]): 300 mg/kg |
| Cc1cccc(N2CCN(C(=O)CN3C(=O)CC(C)(c4ccccc4)C3=O)CC2)c1 (stereo not drawn) | 300 mg/kg | 100 mg/kg | 300 mg/kg | – | – | 300 mg/kg | inactive | inactive | – | – | – | – | – |
| CC1(c2ccccc2)CC(=O)N(CC(=O)N2CCN(c3cccc(Cl)c3)CC2)C1=O (stereo not drawn) | 300 mg/kg | 300 mg/kg | Non-toxic | – | – | Non-toxic | inactive | inactive | 2 h | 2 h | – | – | ED50 (Mus musculus [9]): 215 mg/kg; TD50 [10]: > 500 mg/kg; selectivity ratio [11]: > 2.32 |
| CCCC(CCC)C(=O)O [VALPROIC ACID] | – | 300 mg/kg | Non-toxic | 300 mg/kg | – | Non-toxic | – | inactive | 0.5 h | 0.5 h | inactive | – | – |
| CC1(c2ccccc2)CC(=O)N(CC(=O)N2CCN(c3ccc(Cl)c(Cl)c3)CC2)C1=O (stereo not drawn) | 300 mg/kg | – | Non-toxic | – | – | Non-toxic | inactive | inactive | – | – | – | inactive | Activity_index (Salmonella typhimurium [14]): 0.3; inhibition (INH) (Vibrio harveyi [15]): 63%; Activity_index (Vibrio harveyi [16]): 0.7; Activity_index (Vibrio harveyi [17]): 1.2; inhibition (INH) (Vibrio harveyi [18]): 47%; inhibition (INH) (Salmonella typhimurium [19]): 36% |
| CC1(c2ccccc2)CC(=O)N(CC(=O)N2CCN(C3CCCCC3)CC2)C1=O (stereo not drawn) | – | – | Non-toxic | – | – | 300 mg/kg | inactive | inactive | – | – | inactive | inactive | Activity (Mus musculus [20]): Toxic |
| CC1(c2ccccc2)CC(=O)N(CC(=O)N2CCN(c3ccccc3)CC2)C1=O (stereo not drawn) | – | 300 mg/kg | Non-toxic | 100 mg/kg | 300 mg/kg | Non-toxic | – | – | 0.5 h | 0.5 h | inactive | – | ED50 (Mus musculus [21]): 40.9 mg/kg; selectivity ratio [22]: > 12.2; TD50 [10]: > 500 mg/kg; inhibition (Rattus norvegicus): 34.2% |
| CC1(c2ccccc2)CC(=O)N(CC(=O)N2CCN(c3ncccn3)CC2)C1=O (stereo not drawn) | – | – | Non-toxic | – | 100 mg/kg | Non-toxic | inactive | – | – | – | inactive | inactive | – |
